# Assay results: article PMC7004556 (Cancer Science, 2020)
# Tested on: patients with advanced solid tumors
# Experiment: Phase I dose escalation: safety and tolerability
# Assay type: in vivo, human
# In short: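 Patients received a single 1 mg oral dose on cycle 0 day 1, then a washout on days 2-7. Oral once-daily dosing followed in 28-day cycles from day 8-10. Doses were escalated by mTPI design (target DLT rate 25% ± 5%). DLTs were assessed over cycles 0-1 against predefined haematological, non-haematological, calcification and hyperphosphataemia criteria. AEs were coded by MedDRA v20.1 and graded by CTCAE v4.03.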
smiles,measurement,setting,value
CNC(=O)n1ccc2cc(Oc3ccnc(NC(=O)c4ccc(C5CCN(CCO)CC5)cc4)c3)c(OCCOC)cc21 [E7090],"Lipase increased, treatment‐related TEAE","60 mg (n = 3), any grade",1 (33.3) n (%)
same,"Nausea, treatment‐related TEAE","60 mg (n = 3), any grade",1 (33.3) n (%)
same,"PPE syndrome, treatment‐related TEAE","60 mg (n = 3), any grade",1 (33.3) n (%)
same,"Vomiting, treatment‐related TEAE","60 mg (n = 3), any grade",1 (33.3) n (%)
same,"Anemia, treatment‐related TEAE","100 mg (n = 3), any grade",1 (33.3) n (%)
same,"Blood ALP increased, treatment‐related TEAE","100 mg (n = 3), any grade",1 (33.3) n (%)
same,"Blood creatinine increased, treatment‐related TEAE","100 mg (n = 3), any grade",1 (33.3) n (%)
same,"Hyperphosphatemia, treatment‐related TEAE","100 mg (n = 3), any grade",3 (100.0) n (%)
same,"Lipase increased, treatment‐related TEAE","100 mg (n = 3), any grade",1 (33.3) n (%)
same,"Nausea, treatment‐related TEAE","100 mg (n = 3), any grade",1 (33.3) n (%)
same,"Retinal detachment, treatment‐related TEAE","100 mg (n = 3), any grade",2 (66.7) n (%)
same,"ALT increased, treatment‐related TEAE","140 mg (n = 3), any grade",3 (100.0) n (%)
same,"AST increased, treatment‐related TEAE","140 mg (n = 3), any grade",2 (66.7) n (%)
same,"Anemia, treatment‐related TEAE","140 mg (n = 3), any grade",1 (33.3) n (%)
same,"Blood ALP increased, treatment‐related TEAE","140 mg (n = 3), any grade",2 (66.7) n (%)
same,"Blood creatinine increased, treatment‐related TEAE","140 mg (n = 3), any grade",3 (100.0) n (%)
same,"Diarrhea, treatment‐related TEAE","140 mg (n = 3), any grade",1 (33.3) n (%)
same,"Dysgeusia, treatment‐related TEAE","140 mg (n = 3), any grade",2 (66.7) n (%)
same,"Hyperphosphatemia, treatment‐related TEAE","140 mg (n = 3), any grade",3 (100.0) n (%)
same,"Lipase increased, treatment‐related TEAE","140 mg (n = 3), any grade",1 (33.3) n (%)
same,"Nausea, treatment‐related TEAE","140 mg (n = 3), any grade",1 (33.3) n (%)
same,"PPE syndrome, treatment‐related TEAE","140 mg (n = 3), any grade",1 (33.3) n (%)
same,"Retinal detachment, treatment‐related TEAE","140 mg (n = 3), any grade",1 (33.3) n (%)
same,"Vomiting, treatment‐related TEAE","140 mg (n = 3), any grade",1 (33.3) n (%)
same,"ALT increased, treatment‐related TEAE","180 mg (n = 3), any grade",2 (66.7) n (%)
same,"AST increased, treatment‐related TEAE","180 mg (n = 3), any grade",2 (66.7) n (%)
same,"Blood creatinine increased, treatment‐related TEAE","180 mg (n = 3), any grade",1 (33.3) n (%)
same,"Diarrhea, treatment‐related TEAE","180 mg (n = 3), any grade",3 (100.0) n (%)
same,"Dysgeusia, treatment‐related TEAE","180 mg (n = 3), any grade",1 (33.3) n (%)
same,"Hyperphosphatemia, treatment‐related TEAE","180 mg (n = 3), any grade",3 (100.0) n (%)
same,"Lipase increased, treatment‐related TEAE","180 mg (n = 3), any grade",1 (33.3) n (%)
same,"Nausea, treatment‐related TEAE","180 mg (n = 3), any grade",1 (33.3) n (%)
same,"PPE syndrome, treatment‐related TEAE","180 mg (n = 3), any grade",2 (66.7) n (%)
same,"Vomiting, treatment‐related TEAE","180 mg (n = 3), any grade",1 (33.3) n (%)
same,"ALT increased, treatment‐related TEAE","180 mg (n = 3), ≥Grade 3",2 (66.7) n (%)
same,"AST increased, treatment‐related TEAE","180 mg (n = 3), ≥Grade 3",1 (33.3) n (%)
same,"Vomiting, treatment‐related TEAE","180 mg (n = 3), ≥Grade 3",1 (33.3) n (%)
same,"Blood creatinine increased, treatment‐related TEAE","1‐30 mg (n = 12), any grade",2 (16.7) n (%)
same,"Lipase increased, treatment‐related TEAE","1‐30 mg (n = 12), any grade",1 (8.3) n (%)
same,"Nausea, treatment‐related TEAE","1‐30 mg (n = 12), any grade",1 (8.3) n (%)
same,Recommended dose for Part 2 (expansion part),QD,140 mg
same,"ALT increased, treatment‐related TEAE","Total (N = 24), any grade",6 (25.0) n (%)
same,"AST increased, treatment‐related TEAE","Total (N = 24), any grade",4 (16.7) n (%)
same,"Anemia, treatment‐related TEAE","Total (N = 24), any grade",3 (12.5) n (%)
same,"Blood ALP increased, treatment‐related TEAE","Total (N = 24), any grade",3 (12.5) n (%)
same,"Blood creatinine increased, treatment‐related TEAE","Total (N = 24), any grade",9 (37.5) n (%)
same,"Diarrhea, treatment‐related TEAE","Total (N = 24), any grade",6 (25.0) n (%)
same,"Dysgeusia, treatment‐related TEAE","Total (N = 24), any grade",3 (12.5) n (%)
same,"Hyperphosphatemia, treatment‐related TEAE","Total (N = 24), any grade",9 (37.5) n (%)
same,"Lipase increased, treatment‐related TEAE","Total (N = 24), any grade",5 (20.8) n (%)
same,"Nausea, treatment‐related TEAE","Total (N = 24), any grade",5 (20.8) n (%)
same,"PPE syndrome, treatment‐related TEAE","Total (N = 24), any grade",4 (16.7) n (%)
same,"Retinal detachment, treatment‐related TEAE","Total (N = 24), any grade",3 (12.5) n (%)
same,"Vomiting, treatment‐related TEAE","Total (N = 24), any grade",3 (12.5) n (%)
same,"ALT increased, treatment‐related TEAE","Total (N = 24), ≥Grade 3",2 (8.3) n (%)
same,"AST increased, treatment‐related TEAE","Total (N = 24), ≥Grade 3",1 (4.2) n (%)
same,"Vomiting, treatment‐related TEAE","Total (N = 24), ≥Grade 3",1 (4.2) n (%)
same,Maximum tolerated dose (MTD),daily oral dose of 1‐180 mg,not reached
same,Drug‐related deaths,in vivo,No drug‐related deaths were reported
same,Number of AE of hyperphosphatemia,in vivo,nine
same,Number of AE of retinal detachment,in vivo,three
same,SAE considered related to the study drug,in vivo,None
same,TEAE leading to discontinuation of the study drug,in vivo,no TEAE led to discontinuation
same,TEAE leading to dose reduction: PPE syndrome,in vivo,2 n
same,TEAE leading to dose reduction: increased ALT,in vivo,2 n
same,TEAE leading to dose reduction: increased AST,in vivo,1 n
same,TEAE‐related dose interruption: anorexia,in vivo,2 n
same,TEAE‐related dose interruption: decreased neutrophil count,in vivo,1 n
same,TEAE‐related dose interruption: nasopharyngitis,in vivo,1 n
same,TEAE‐related dose interruption: nausea,in vivo,3 n
same,TEAE‐related dose interruption: vomiting,in vivo,2 n
same,Number of patients with SAE,of 24 patients treated,three
